This note sets out measurements from ChEMBL document CHEMBL3352753, “Novel strategy to boost oral anticoagulant activity of blood coagulation enzyme inhibitors based on biotransformation into hydrophilic conjugates” (Bioorg Med Chem, 2014).

Calls of active or inactive are those of the source. No cut-off for these calls is given here. Some results are limits rather than exact numbers.

Data set [1] relates to Cynomolgus monkey. The experiment in a line: Ex vivo anticoagulant activity in cynomolgus monkey plasma at 1 to 10 mg/kg, po as single bolus dose measured after 5 mins post dose. The note with it: Macaca fascicularis. The data set is classed as functional, organism-based.
Data set [2] is described as follows: Permeability of the compound at pH 6.5 after 2 hrs by PAMPA. The data set is classed as ADME. The conditions noted are these: read-out: permeability. The method, boiled down: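 PAMPA in a filter-plate sandwich. Sample was 50 µM final, in buffer with 10% DMSO, filtered before use. Donor was pH 6.5 and acceptor pH 7.4. Plates incubated 2 h at 25 °C in humid air. Donor and acceptor contents quantified by UV spectrum (270–400 nm) against reference standards. n = 2.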
On the technique in general: PAMPA measures passive passage across an artificial lipid membrane.

A short description of data set [3]: Lipophilicity, logD of the compound. The class given is physicochemical. The note with it: octanol/water.
For data set [4], the system named is Cynomolgus monkey. Kind of data set: Ex vivo anticoagulant activity in cynomolgus monkey plasma at 1 mg/kg, iv as single bolus dose measured after 5 mins post dose. The data set is classed as functional, organism-based. Further details: dose 1 mg/kg. The note with it: Macaca fascicularis. The method, boiled down: (§1)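 Cynomolgus monkeys (n = 3) received a single intravenous bolus. Citrated blood was taken 5 min later and platelet-poor plasma prepared by centrifugation. PT expressed relative to normal cynomolgus monkey plasma, as mean + SD.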

A further data set concerns the target Coagulation factor X (Homo sapiens, UniProt P00742). The experiment in a line: Inhibition of purified factor 10a (unknown origin) using chromogenic substrate S-2222 by spectrophotometry. The method, boiled down:
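Chromogenic assay with S-2222 substrate in 0.05 M Tris-HCl pH 8.4 or 0.15 M NaCl. Reaction started by adding enzyme, and A405 read continuously at 37 °C. IC50 taken from a plot of logit residual activity against log inhibitor concentration. Mean of three separate determinations.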

The subject of data set [5] is Plasma. The experiment in a line: Anticoagulant activity in cynomolgus monkey plasma assessed as concentration required to double prothrombin time by coagulometry. The class given is functional, Macaca fascicularis. The method, boiled down: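 Citrated cynomolgus monkey blood spun at 3000 rpm for 10 min to give platelet-poor plasma, stored at −40 °C. Prothrombin time measured by coagulometer at 37 °C with thromboplastin, compared against a distilled water control. CT2 (concentration doubling clotting time) estimated from each individual concentration–response curve. Mean of three separate determinations.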

Data set [6] deals with Plasma. Kind of data set: Drug level in cynomolgus monkey plasma treated with 4'-Bromo-2'-[(5-chloro-2-pyridyl)carbamoyl]-6'-hydroxyl-1-isopropylpiperidine-4-carboxanilide hydrochloride at 10 mg/kg, po as single bolus dose measured after 1 to 24 hrs post dose. The class given is ADME, organism-based, Macaca fascicularis. Also on record: dose 10 mg/kg, route oral. The note with it: in vivo. The method, boiled down: (§2)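 Male cynomolgus monkeys (4.0–4.5 kg, n = 3), fasted, given 10 mg/kg orally as a suspension in 0.5% methylcellulose. Blood sampled at 1, 2, 4, 6, 8, 12 and 24 h and spun to plasma. Samples underwent solid-phase extraction, were dried, reconstituted in mobile phase and measured by LC–MS/MS for parent and glucuronide, with an internal standard. Dose and concentrations expressed as free form. LOQ 10 ng/mL.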

The target of another data set is Trypsin (Homo sapiens, UniProt P07477+P07478+P35030). Kind of data set: Inhibition of purified trypsin (unknown origin) using chromogenic substrate S-2222 by spectrophotometry. The data set is classed as protein assay. The method, boiled down: (§3)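 Chromogenic amidolysis started by adding enzyme, with A405 monitored continuously at 37 °C. Thrombin was 0.20 U/mL final with S-2238. Trypsin was 1.0 U/mL final with S-2222. Hydrolysis rate recorded as mOD/min.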

Data set [7] concerns Cynomolgus monkey. Kind of data set: Ex vivo anticoagulant activity in cynomolgus monkey plasma at 0.1 mg/kg, iv as single bolus dose measured after 5 mins post dose. The class given is functional, organism-based. Also on record: dose 0.1 mg/kg. The conditions noted are these: Macaca fascicularis. In outline: as §1
The target of another data set is Prothrombin (Homo sapiens, UniProt P00734). The experiment in a line: Inhibition of purified thrombin (unknown origin) using chromogenic substrate S-2238 by spectrophotometry. In outline:
as §3

Data set [8] has as its system Plasma. The experiment in a line: Drug metabolism in cynomolgus monkey plasma assessed as formation of glucuronide metabolite at 10 mg/kg, po as single bolus dose measured after 1 to 24 hrs post dose. The data set is classed as ADME, organism-based, Macaca fascicularis. Further details: dose 10 mg/kg, route oral. The conditions noted are these: in vivo. In outline:
as §2

Data set [9] has as its system Cynomolgus monkey. Kind of data set: Ex vivo anticoagulant activity in cynomolgus monkey plasma at 1 mg/kg, po as single bolus dose measured after 5 mins post dose. The data set is classed as functional, organism-based. Also on record: dose 1 mg/kg. The conditions noted are these: Macaca fascicularis.

Chain of Coagulation factor X (P00742 41-179 limits assumed): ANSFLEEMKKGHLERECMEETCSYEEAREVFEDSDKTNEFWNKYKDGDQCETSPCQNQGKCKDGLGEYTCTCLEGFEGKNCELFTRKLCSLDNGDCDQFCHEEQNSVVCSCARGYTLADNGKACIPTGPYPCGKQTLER
Chain of Coagulation factor X (P00742 235-488 limits assumed): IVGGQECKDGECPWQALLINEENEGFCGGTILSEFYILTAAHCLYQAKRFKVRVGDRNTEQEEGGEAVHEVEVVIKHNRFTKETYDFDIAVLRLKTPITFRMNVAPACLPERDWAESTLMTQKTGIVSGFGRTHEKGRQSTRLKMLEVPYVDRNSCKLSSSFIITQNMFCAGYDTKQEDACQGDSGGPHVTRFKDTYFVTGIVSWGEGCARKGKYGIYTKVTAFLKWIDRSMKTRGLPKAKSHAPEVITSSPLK

Broadly, the logD is the decadic logarithm of the distribution of all forms, ionised or not, between an organic phase and buffer at a given pH. For orientation: IC50 means the concentration at which inhibition is half-maximal. Turning to `CC(C)N1CCC(C(=O)Nc2ccc(Cl)cc2C(=O)Nc2ccc(Cl)cn2)CC1`, the result with Cynomolgus monkey [1] and in the data set with Cynomolgus monkey [4] was Active. In [2], the Papp at 2 h is more than 30 ×10⁻⁶ cm/s. The logD in data set [3] is 1.8. The same compound gave an IC50 against Coagulation factor X of 5.8 nM. In addition, the 2PT in the data set with Plasma [5] came out at 0.22 µM.

Consider `CC(C)N1CCC(C(=O)Nc2c(O[C@@H]3O[C@H](C(=O)O)[C@@H](O)[C@H](O)[C@H]3O)cc(Br)cc2C(=O)Nc2ccc(Cl)cn2)CC1`, for which, in data set [3], the logD is -1.1. The Drug metabolism entry with Plasma [6] is on record as “metabolite_detected”. For the same compound, the IC50 against Trypsin is more than 100000 nM; against Coagulation factor X it was 4.9 nM; against Prothrombin, more than 100000 nM. Moreover, the outcome with Cynomolgus monkey [7] was Active. Further, the 2PT with Plasma [5] came to 0.28 µM.

Consider `CC(C)N1CCC(C(=O)Nc2c(O)cc(Cl)cc2C(=O)Nc2ccc(Cl)cn2)CC1`, for which inhibition on Coagulation factor X was half-maximal at 8.2 nM (IC50).

In turn, `CC(C)N1CCC(C(=O)Nc2c(O[C@@H]3O[C@H](C(=O)O)[C@@H](O)[C@H](O)[C@H]3O)cc(Cl)cc2C(=O)Nc2ccc(Cl)cn2)CC1` registered an IC50 on Coagulation factor X of 15 nM.

With `CC(C)N1CCC(C(=O)Nc2c(O)cc(Br)cc2C(=O)Nc2ccc(Cl)cn2)CC1`, the Drug metabolism result in the data set on Plasma [8] is listed as “metabolite_detected”. Besides, the Papp at 2 h in data set [2] is more than 30 ×10⁻⁶ cm/s. In addition, the IC50 on Trypsin is more than 100000 nM; on Coagulation factor X, 4 nM; on Prothrombin, more than 100000 nM. Further, the outcome in the data set on Cynomolgus monkey [9] was Active. Moreover, in the data set with Plasma [5], the 2PT came to 0.31 µM.
